In ChEMBL document CHEMBL1145830, “Design, synthesis, and evaluation of psorospermin/quinobenzoxazine hybrids as structurally novel antitumor agents” (J Med Chem, 2003):

Key:
HT-29 = assay: Inhibitory concentration against HT-29 colon cancer cell line; format: functional, cell-based; conditions: Homo sapiens
Summary of the method: (§1)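 MTT growth assay: exponentially growing cells, (1-2) × 10^3 per well in 0.1 mL medium, were seeded on day 0 and cultured per supplier instructions. On day 1 an equal volume of medium carrying graded compound concentrations was added. On day 4 cultures received MTT (1 mg/mL in Dulbecco's PBS) for 4 h at 37 °C.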

RPMI-8226 [1] = assay: Inhibitory concentration against 8226/Dox40 (Dox-Re) cancer cell line; format: functional, cell-based; conditions: Homo sapiens; summary of the method: as §1
NCI-H522 (human) = assay: Inhibitory concentration against H522 (NSCLS) cancer cell line
MCF7 = assay: Inhibitory concentration against MCF-7 breast cancer cell line; format: functional, cell-based; conditions: Homo sapiens; summary of the method: as §1
RPMI-8226 [2] = assay: Inhibitory concentration against 8226 myeloma cancer cell line; format: functional, cell-based; conditions: Homo sapiens; summary of the method: as §1
U-937 = assay: Inhibitory concentration against U937 lymphoma cancer cell line; format: functional, cell-based; conditions: Homo sapiens; summary of the method: as §1
DU-145 = assay: Inhibitory concentration against DU145 prostate cancer cell line; format: functional, cell-based; conditions: Homo sapiens; summary of the method: as §1
MIA PaCa-2 = assay: Inhibitory concentration against MIA PaCa pancreas cancer cell line; format: functional, cell-based; conditions: Homo sapiens; summary of the method: as §1
HeLa = assay: Inhibitory concentration against Hela cervix cancer cell line; format: functional, cell-based; conditions: Homo sapiens; summary of the method: as §1
Granta = assay: Inhibitory concentration against Granta lymphoma cancer cell line; format: functional, cell-based; conditions: Homo sapiens; summary of the method: as §1

Compound: C[C@@](O)(CCl)[C@H]1Cc2ccc3c(c2O1)-n1cc(C(=O)O)c(=O)c2cc(F)c(N4CC[C@H](N)C4)c(c21)O3
- IC50 (HT-29): 90 nM
- IC50 (RPMI-8226 [1]): 30 nM
- IC50 (NCI-H522 (human)): 20 nM
- IC50 (MCF7): 80 nM
- IC50 (RPMI-8226 [2]): 50 nM
- IC50 (U-937): 20 nM
- IC50 (DU-145): 30 nM
- IC50 (MIA PaCa-2): 40 nM
- IC50 (HeLa): 130 nM
- IC50 (Granta): 2 nM

Compound: C[C@]1([C@H]2Cc3ccc4c(c3O2)-n2cc(C(=O)O)c(=O)c3cc(F)c(N5CC[C@H](N)C5)c(c32)O4)CO1
- IC50 (HT-29): 140 nM
- IC50 (RPMI-8226 [1]): 50 nM
- IC50 (NCI-H522 (human)): 70 nM
- IC50 (MCF7): 240 nM
- IC50 (RPMI-8226 [2]): 90 nM
- IC50 (U-937): 30 nM
- IC50 (DU-145): 80 nM
- IC50 (MIA PaCa-2): 90 nM
- IC50 (HeLa): 290 nM
- IC50 (Granta): 4 nM

Compound: COc1cc2c(c3oc4c(O)cccc4c(=O)c13)C[C@H]([C@@]1(C)CO1)O2 [PSOROSPERMIN]
- IC50 (HT-29): 1110 nM
- IC50 (RPMI-8226 [1]): 230 nM
- IC50 (NCI-H522 (human)): 770 nM
- IC50 (MCF7): 570 nM
- IC50 (RPMI-8226 [2]): 290 nM
- IC50 (U-937): 270 nM
- IC50 (DU-145): 210 nM
- IC50 (MIA PaCa-2): 380 nM
- IC50 (HeLa): 1460 nM
- IC50 (Granta): 40 nM

Compound: N[C@H]1CCN(c2c(F)cc3c(=O)c(C(=O)O)cn4c3c2Oc2ccccc2-4)C1
- IC50 (HT-29): 450 nM
- IC50 (RPMI-8226 [1]): 270 nM
- IC50 (NCI-H522 (human)): 300 nM
- IC50 (MCF7): 660 nM
- IC50 (RPMI-8226 [2]): 270 nM
- IC50 (U-937): 310 nM
- IC50 (DU-145): 470 nM
- IC50 (MIA PaCa-2): 420 nM
- IC50 (HeLa): 800 nM
- IC50 (Granta): 90 nM
